In ChEMBL document CHEMBL2163306, “Synthesis of new chiral xanthone derivatives acting as nerve conduction blockers in the rat sciatic nerve” (Eur J Med Chem, 2012):
Active and inactive are the calls of the source. The calls are words filed in the database; no cut-off is given here.

Key:
Erythrocyte [1] = assay: Antihemolytic activity against hypotonic hemolysis in Wistar rat erythrocytes at 0.1 to 30 uM after 10 mins; format: functional, cell-based
In short: (§1)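 Blood was taken by puncture from urethane-anaesthetized (1.2 g/kg) Wistar rats and heparinised. After centrifugation, plasma and leukocyte layer were removed and cells were resuspended in 154 mM NaCl/10 mM phosphate buffer pH 7.0. The suspension was added to drug dilutions in hypotonic NaCl/phosphate buffer pH 7.0 (NaCl 63–67 mM for 50% haemolysis) and held 10 min at room temperature. It was then spun, and supernatant haemoglobin was read at 540 nm. Run in duplicate; expressed as relative haemolysis.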

[2] = Antihemolytic activity against hypotonic hemolysis in Wistar rat erythrocytes at 100 uM after 10 mins relative to control; format: functional, Erythrocyte; in short: as §1
Erythrocyte [3] = assay: Antihemolytic activity against hypotonic hemolysis in Wistar rat erythrocytes at 100 uM after 10 mins relative to sucrase; format: functional, cell-based; in short: as §1
Erythrocyte [4] = assay: Antihemolytic activity against hypotonic hemolysis in Wistar rat erythrocytes at 0.1 to 1 uM after 10 mins; format: functional, cell-based; in short: as §1
[5] = Toxicity in isolated Wistar rat sciatic nerve assessed as axonal damage by LDH assay; format: tissue-based; details: ex_vivo
In short: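 Neuronal damage in isolated Wistar rat sciatic nerve bundles was gauged from LDH activity leaked into the incubation medium over time, following the Bergmeyer method.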

Sciatic nerve [6] = assay: Inhibition of amplitude of compound action potential in isolated Wistar rat sciatic nerve after 15 mins by electrophysiology assay; format: functional, tissue-based
In short: (§2)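 Sciatic nerve bundles 3–4 cm long came from adult Wistar rats (200–400 g). Drugs in Tyrode's solution were applied cumulatively (0.100–3.00 µM) at 1 mL/min flow, with at least 15 min contact each. Blockade was taken as percentage decrement in compound action potential amplitude versus control. Solvent was at most 0.05% v/v.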

Erythrocyte [7] = assay: Antihemolytic activity against hypotonic hemolysis in Wistar rat erythrocytes at 0.3 to 1 uM after 10 mins; format: functional, cell-based; in short: as §1
Erythrocyte [8] = assay: Antihemolytic activity against hypotonic hemolysis in Wistar rat erythrocytes after 10 mins; format: functional, cell-based; in short: as §1
Sciatic nerve [9] = assay: Inhibition of amplitude of compound action potential in isolated Wistar rat sciatic nerve at 0.1 to 3 uM after 15 mins by electrophysiology assay; format: functional, tissue-based; in short: as §2
Erythrocyte [10] = assay: Antihemolytic activity against hypotonic hemolysis in Wistar rat erythrocytes at 0.1 to 100 uM after 10 mins; format: functional, cell-based; in short: as §1

Structure (SMILES) | Ratio [2] | Activity [5] | inhibition (Sciatic nerve [6]) | Activity (Erythrocyte [7]) | inhibition (Sciatic nerve [9]) | also measured
O=c1c2ccccc2oc2ccccc12 [XANTHONE] | 0.686 |  |  |  |  | Activity (Erythrocyte [1]): inactive
COc1ccc2c(=O)c3cc(C(=O)N[C@H](CO)C(C)C)ccc3oc2c1 |  | Non-toxic | Dose-dependent effect |  |  | Activity (Erythrocyte [3]): Active; Activity (Erythrocyte [4]): Active
COc1ccc2c(=O)c3cc(C(=O)N[C@@H](C)c4ccc(C)cc4)ccc3oc2c1 | 0.967 | Non-toxic | Dose-dependent effect | Active |  | 
COc1ccc2c(=O)c3cc(C(=O)N[C@H](CO)CC(C)C)ccc3oc2c1 |  | Non-toxic | Dose-dependent effect | Active |  | 
CCCCOc1cc(C(=O)NCCN(CC)CC)c2ccccc2n1 [DIBUCAINE] | 0.421 |  |  |  | Active | Activity (Erythrocyte [8]): Dose-dependent effect
OC[C@H]1O[C@@](CO)(O[C@H]2O[C@H](CO)[C@@H](O)[C@H](O)[C@H]2O)[C@@H](O)[C@@H]1O |  |  |  |  | inactive | Activity (Erythrocyte [10]): Active
